In ChEMBL document CHEMBL1140058, “Synthesis of new sulfonyl pyrrolidine derivatives as matrix metalloproteinase inhibitors” (Bioorg Med Chem, 2008) one finds IC50 data, which are given here for 21 compounds.

One test deals with Aminopeptidase N (Homo sapiens, UniProt P15144). The test can be described thus: Inhibition of APN by spectrophotometric assay. The method in brief:
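Enzyme and compound preincubated 30 min at 37 °C in 50 mM sodium phosphate buffer, pH 7.2. L-leucine p-nitroanilide substrate was then added for a further 60 min at 37 °C, and absorbance was read at 405 nm. The no-compound well was taken as 100% and the enzyme-only well as blank. Inhibition % = (OD100% − ODcompound)/(OD100% − ODblank) × 100.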

In test [1] the target is 72 kDa type IV collagenase (Homo sapiens, UniProt P08253). The test can be described thus: Inhibition of MMP2 by microtiter plate fluorimetric assay. Conditions: in the assay text read “spectrophotometric” for “fluorimetric”. The method in brief: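 Enzyme and compound preincubated 30 min at 37 °C in 50 mM sodium borate buffer, pH 8.5. Substrate was added for a further 60 min at 37 °C, then 0.03% picrylsulfonic acid for 20 min at room temperature. Absorbance was read at 450 nm. The no-compound well was taken as 100% and the enzyme-only well as blank. Inhibition % = (OD100% − ODcompound)/(OD100% − ODblank) × 100.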
Sequence of 72 kDa type IV collagenase (P08253 whole entry): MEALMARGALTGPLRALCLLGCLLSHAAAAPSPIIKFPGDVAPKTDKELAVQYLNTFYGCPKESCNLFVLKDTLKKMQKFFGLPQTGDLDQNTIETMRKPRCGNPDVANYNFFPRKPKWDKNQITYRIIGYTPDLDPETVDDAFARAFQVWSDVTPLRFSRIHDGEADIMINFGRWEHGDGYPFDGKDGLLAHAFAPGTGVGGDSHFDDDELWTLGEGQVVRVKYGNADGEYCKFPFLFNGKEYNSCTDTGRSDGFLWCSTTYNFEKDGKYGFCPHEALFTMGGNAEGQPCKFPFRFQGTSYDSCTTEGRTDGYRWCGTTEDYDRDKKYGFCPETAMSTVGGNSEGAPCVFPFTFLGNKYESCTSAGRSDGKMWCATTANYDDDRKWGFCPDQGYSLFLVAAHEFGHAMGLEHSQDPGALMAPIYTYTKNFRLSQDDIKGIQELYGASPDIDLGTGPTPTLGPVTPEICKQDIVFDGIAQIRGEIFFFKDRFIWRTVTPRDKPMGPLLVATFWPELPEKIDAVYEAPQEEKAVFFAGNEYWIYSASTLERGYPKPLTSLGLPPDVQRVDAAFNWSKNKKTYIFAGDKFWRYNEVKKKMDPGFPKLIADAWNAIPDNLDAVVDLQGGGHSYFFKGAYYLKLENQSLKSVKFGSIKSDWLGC

Sequence of Aminopeptidase N (P15144 whole entry): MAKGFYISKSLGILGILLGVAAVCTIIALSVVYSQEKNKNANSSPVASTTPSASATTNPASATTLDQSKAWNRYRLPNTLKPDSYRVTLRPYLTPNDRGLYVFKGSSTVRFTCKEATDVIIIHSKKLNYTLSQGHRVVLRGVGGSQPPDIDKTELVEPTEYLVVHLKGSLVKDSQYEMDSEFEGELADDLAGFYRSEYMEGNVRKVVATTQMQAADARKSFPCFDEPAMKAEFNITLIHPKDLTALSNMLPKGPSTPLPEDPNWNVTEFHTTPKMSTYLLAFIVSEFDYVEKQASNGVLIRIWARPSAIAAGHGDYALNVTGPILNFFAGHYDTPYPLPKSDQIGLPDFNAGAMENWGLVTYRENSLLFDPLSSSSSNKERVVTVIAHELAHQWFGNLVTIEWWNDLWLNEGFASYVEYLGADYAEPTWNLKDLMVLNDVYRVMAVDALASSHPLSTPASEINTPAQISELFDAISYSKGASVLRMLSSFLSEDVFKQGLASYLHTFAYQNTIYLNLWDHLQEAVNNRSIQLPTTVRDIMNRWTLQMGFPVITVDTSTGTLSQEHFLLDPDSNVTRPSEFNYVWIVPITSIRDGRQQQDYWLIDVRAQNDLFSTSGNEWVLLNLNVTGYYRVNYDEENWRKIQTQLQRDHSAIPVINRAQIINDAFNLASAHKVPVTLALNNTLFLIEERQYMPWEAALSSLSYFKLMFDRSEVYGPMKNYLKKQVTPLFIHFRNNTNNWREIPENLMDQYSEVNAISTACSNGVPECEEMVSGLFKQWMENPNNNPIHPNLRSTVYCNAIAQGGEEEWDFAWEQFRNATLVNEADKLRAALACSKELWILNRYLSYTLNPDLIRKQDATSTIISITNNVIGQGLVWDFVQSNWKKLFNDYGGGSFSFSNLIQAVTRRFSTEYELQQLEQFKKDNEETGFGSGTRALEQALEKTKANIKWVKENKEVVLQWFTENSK

Take `COC(=O)[C@@H]1C[C@@H](OS(=O)(=O)c2ccc(C)cc2)CN1S(=O)(=O)c1ccc(C)cc1`: the IC50 (commonly the point on the concentration scale where inhibition reaches its midpoint) at Aminopeptidase N was found to be 101 µM; in test [1] it was 0.007 µM.
For `COC(=O)[C@@H]1C[C@@H](OS(=O)(=O)c2ccccc2)CN1S(=O)(=O)c1ccccc1`, the IC50 at Aminopeptidase N was found to be 47.3 µM; in test [1], 0.01 µM.
Consider `COC(=O)[C@@H]1C[C@@H](OS(C)(=O)=O)CN1S(=O)(=O)c1ccc(C)cc1`, for which the values for the 50% inhibitory concentration (IC50) (at Aminopeptidase N; in test [1]) were 41.4 µM and 0.2 µM, respectively.
On the same counts, the results for `COC(=O)[C@@H]1C[C@@H](OC(=O)c2ccc(Cl)cc2)CN1S(=O)(=O)c1ccc(C)cc1` are 51.2 µM and 2.2 µM.
The matching figures for `COC(=O)[C@@H]1C[C@@H](OC(=O)c2ccccc2)CN1S(=O)(=O)c1ccccc1`: 43.8 µM and 3.5 µM.
The matching figures for `COC(=O)[C@@H]1C[C@@H](OS(C)(=O)=O)CN1S(=O)(=O)c1ccccc1`: 39.5 µM and 1.3 µM.
Take `COC(=O)[C@@H]1C[C@@H](OC(=O)c2ccccc2)CN1S(C)(=O)=O`: the values for the IC50 (at Aminopeptidase N; in test [1]) were 53.6 µM and 5.2 µM, respectively.
As to `COC(=O)[C@@H]1C[C@@H](OC(=O)c2ccc(Cl)cc2)CN1S(C)(=O)=O`, the results for the concentration for half-maximal inhibition (IC50) (on Aminopeptidase N; in test [1]) were 47.5 µM and 1.5 µM, respectively.
The matching figures for `COC(=O)[C@@H]1C[C@@H](OC(=O)c2ccc(Cl)cc2)CN1S(=O)(=O)c1ccccc1`: 36.4 µM and 2.7 µM.
On the same counts, the results for `COC(=O)[C@@H]1C[C@@H](OS(C)(=O)=O)CN1S(C)(=O)=O` are 31.6 µM and 8.9 µM.
For `Cc1ccc(S(=O)(=O)N2C[C@H](O)C[C@H]2C(=O)NO)cc1`, the concentration for half-maximal inhibition (IC50) against Aminopeptidase N is 21.7 µM; in test [1], 0.002 µM.
As for `COC(=O)[C@@H]1C[C@@H](OS(=O)(=O)c2ccc(C)cc2)CN1S(C)(=O)=O`, the 50% inhibitory concentration (IC50) on Aminopeptidase N turned out to be 68.9 µM; in test [1] it was 0.2 µM.
On the same counts, the results for `COC(=O)[C@@H]1C[C@@H](OS(=O)(=O)c2ccccc2)CN1S(C)(=O)=O` are 28.4 µM and 0.7 µM.
The matching figures for `O=C(NO)[C@@H]1C[C@@H](O)CN1S(=O)(=O)c1ccccc1`: 33.5 µM and 0.004 µM.
The matching figures for `COC(=O)[C@@H]1C[C@@H](OC(=O)c2ccccc2)CN1S(=O)(=O)c1ccc(C)cc1`: 24.8 µM and 3.2 µM.
Turning to `COC(=O)[C@@H]1C[C@@H](OC(=O)/C=C/c2ccccc2)CN1S(=O)(=O)c1ccc(C)cc1`, the half-inhibitory concentration (IC50) stood at 169 µM against Aminopeptidase N and 0.04 µM in test [1].
Consider `CS(=O)(=O)N1C[C@H](O)C[C@H]1C(=O)NO`, for which the IC50 against Aminopeptidase N was found to be 26.3 µM; in test [1], 0.02 µM.
For the compound `COC(=O)[C@@H]1C[C@@H](OC(=O)/C=C/c2ccccc2)CN1S(=O)(=O)c1ccccc1`, the half-maximal inhibitory concentration (IC50) came out at 135 µM against Aminopeptidase N and 0.09 µM in test [1].
The matching figures for `COC(=O)[C@@H]1C[C@@H](OS(=O)(=O)c2ccccc2)CN1S(=O)(=O)c1ccc(C)cc1`: 74.6 µM and 0.05 µM.
On the same counts, the results for `COC(=O)[C@@H]1C[C@@H](OC(=O)/C=C/c2ccccc2)CN1S(C)(=O)=O` are 114 µM and 0.5 µM.
As for `COC(=O)[C@@H]1C[C@@H](OS(=O)(=O)c2ccc(C)cc2)CN1S(=O)(=O)c1ccccc1`, the IC50 at Aminopeptidase N was found to be 61.3 µM; in test [1], 0.04 µM.
